Assays:
[1] = tested on: MCF7; test: Antiproliferative activity against human MCF7 cells assessed as inhibition of cell proliferation incubated for 48 hrs by CCK8 assay; format: functional, cell-based; settings: MCF7, 48 h
Outline: (§1)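 Human A549 lung, Hela cervical, Bel-7402 hepatocellular and MCF-7 breast cancer cells, plus mouse embryo fibroblast NIH3T3, tested for anti-proliferative activity by CCK-8 assay. For the matrine combination tests, the chalcone and matrine were used at a 1:1 molar ratio; values given as IC50.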

[2] = tested on: HeLa; test: Antiproliferative activity against human HeLa cells assessed as inhibition of cell proliferation incubated for 48 hrs in presence of matrine by CCK8 assay; format: functional, cell-based; outline: as §1
[3] = tested on: A549; test: Antiproliferative activity against human A549 cells assessed as inhibition of cell proliferation incubated for 48 hrs by CCK8 assay; format: functional, cell-based; settings: A549, 48 h; outline: as §1
[4] = Antiproliferative activity against mouse NIH/3T3 cells assessed as inhibition of cell proliferation incubated for 48 hrs by CCK8 assay; format: cell-based; settings: NIH3T3, 48 h; outline: as §1
[5] = Antiproliferative activity against human Bel7402 cells assessed as inhibition of cell proliferation incubated for 48 hrs in presence of matrine by CCK8 assay; format: functional, cell-based; settings: Bel-7402, 48 h; outline: as §1
[6] = tested on: MCF7; test: Antiproliferative activity against human MCF7 cells assessed as inhibition of cell proliferation incubated for 48 hrs in presence of matrine by CCK8 assay; format: functional, cell-based; settings: MCF7, 48 h; outline: as §1
[7] = tested on: A549; test: Antiproliferative activity against human A549 cells assessed as inhibition of cell proliferation incubated for 48 hrs in presence of matrine by CCK8 assay; format: functional, cell-based; settings: A549, 48 h; outline: as §1
[8] = tested on: HeLa; test: Antiproliferative activity against human HeLa cells assessed as inhibition of cell proliferation incubated for 48 hrs by CCK8 assay; format: functional, cell-based; outline: as §1
[9] = tested on: A549; test: Induction of apoptosis in human A549 cells at 15 to 50 uM incubated for 24 hrs by Annexin V-FITC/propidium iodide double staining based flow cytometry; format: functional
Outline: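 A549 cells exposed for 24 h at three concentrations alongside a 0.1% DMSO control. Cells double-stained with Annexin V-FITC/propidium iodide and analysed by flow cytometry. Early apoptosis was read from the lower-right quadrant and late apoptosis from the upper-right, and both were summed. Done in triplicate, with statistics compared to control.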

[10] = Antiproliferative activity against human Bel7402 cells assessed as inhibition of cell proliferation incubated for 48 hrs by CCK8 assay; format: functional, cell-based; settings: Bel-7402, 48 h; outline: as §1

| Structure (SMILES) | IC50 [1] [µM] | IC50 [2] [µM] | IC50 [3] [µM] | IC50 [4] [µM] | IC50 [5] [µM] | IC50 [6] [µM] | IC50 [7] [µM] | IC50 [8] [µM] | Activity [9] [%] | IC50 [10] [µM] |
| --- | --- | --- | --- | --- | --- | --- | --- | --- | --- | --- |
| C#CCOc1ccc(C(=O)/C=C/c2ccccc2)c(O)c1 | > 50 | > 50 | > 50 | 66.6 | > 50 | > 50 | > 50 | > 50 |  |  |
| O=C1CCC[C@@H]2[C@H]3CCCN4CCC[C@@H](CN12)[C@@H]34 [MATRINE] | > 50 |  | > 50 |  |  |  |  | > 50 | 28.4 | > 50 |

Reference: ChEMBL document CHEMBL3425481, “Design, synthesis and anticancer activity of matrine-1H-1,2,3-triazole-chalcone conjugates” (Bioorg Med Chem Lett, 2015)
